Activity calls are given as the source filed them. The rule behind the calls is not given here.

As a reminder, the inhibition is the drop in the measured response relative to a control, in per cent. As a reminder, the IC50 is the concentration that gives 50% inhibition.

What all share (assay type): functional
Assay [1] is described as follows: Antioxidant activity against lipid peroxidation assessed as TBARS production using rape seed oil after 60 mins. The procedure, abridged:
(§1)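 Rape seed oil emulsified with Tween-40 in Tris-HCl (0.2 M, pH 7.4). Test compound added at final 37.5, 75.0, 125.0 or 250.0 µM, then tubes held in a boiling water bath for 30 min. Absorbance read at 532 nm. Lipid peroxidation inhibition is given as percent versus a blank without compound. Triplicate.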

A short description of assay [2]: Antioxidant activity against pentose 2-deoxyribose oxidation at 250 uM after 60 mins by TBA method. The procedure, abridged:
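Deoxyribose assay in KH2PO4/KOH (10.0 mM, pH 7.4) with H2O2, EDTA, FeCl3 and ascorbic acid (each 100.0 µM) plus 2-deoxyribose (2.8 mM). Compound at final 37.5–250.0 µM, incubated at 37 °C for 1 h. TBA/TCA added, heated at 90 °C for 30 min, read at 532 nm. Result is percent antioxidant capacity versus blank. Triplicate.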

Assay [3] has as its system Radical scavenging activity. Briefly: Antioxidant activity assessed as DPPH radical scavenging activity. The method in brief: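 DPPH absorbance at 515 nm read at 30 min against a blank. Compounds tested at 37.5, 75, 125 and 250 µM in triplicate, with Trolox as standard. IC50 is the concentration giving 50% inhibition of absorbance, taken from the plotted curves.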
(In general: Loss of DPPH colour is used to gauge radical scavenging.)

Assay [4] in a line: Antioxidant activity against bovine serum albumin oxidation after 60 mins. The method in brief: (§2)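 BSA (10 mg/mL) oxidised with H2O2 (1.0 mM) and FeSO4 (0.5 mM) in the presence of sample; shaken 10 min, then TCA (10.0%) precipitation at 4 °C. Pellet derivatised with DNPH (10 mM) in 2 N HCl for 1 h at room temperature, reprecipitated with cold TCA, washed, and dissolved in 6 M guanidine-HCl (pH 6.5). Protein carbonyl formation was measured.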

A short description of assay [5]: Antioxidant activity against lipid peroxidation assessed as TBARS production using rape seed oil at 250 uM after 60 mins. The method in brief:
as §1

Assay [6] can be described thus: Antioxidant activity against bovine serum albumin oxidation at 37.5 uM after 60 mins. The method in brief: as §2

For `C[C@@H]1Oc2c(O)c3c(c(O)c2[C@H]1O)C(=O)C(O)=C1[C@]3(C)CC[C@H]2C[C@@]12C`, the Activity result in assay [1] and in assay [4] was “Dose-dependent effect” in each case. The same compound displayed an inhibition in assay [2] of 50%. The concentration for half-maximal inhibition (IC50) in assay [3] was found to be 84 µM.
Consider `C[C@H]1Cc2c(O)c3c(c(O)c2O1)[C@@]1(C)CC[C@H]2C[C@@]2(C)C1=C(O)C3=O` [TEUVINCENONE C], for which the Activity entry in assay [1] and in assay [4] was “Dose-dependent effect” throughout. This compound yielded an inhibition in assay [2] of 50%. Moreover, in assay [3], the concentration for half-maximal inhibition (IC50) was determined as 97 µM.
Turning to `Cc1cc2c(O)c3c(c(O)c2o1)[C@@]1(C)CC[C@H]2C[C@@]2(C)C1=C(O)C3=O`, the values for the inhibition in assay [5] and in assay [6] were 76.9% and 31%, respectively. Also, the Activity entry in assay [1] and in assay [4] was “Dose-dependent effect” each time. Also, the inhibition entry in assay [2] was “inactive”. The half-maximal inhibitory concentration (IC50) in assay [3] was determined as 55 µM.
For the compound `C[C@]12CC[C@H]3C[C@@]3(C)C1=C(O)C(=O)c1c2c(O)c2oc(CO)cc2c1O`, the Activity result in assay [1] and in assay [4] was “Dose-dependent effect” in each case. In assay [2], the inhibition entry was “inactive”. Further, the IC50 in assay [3] was determined as 101 µM.
For the compound `Cc1cc2c(O)c3c(c(O)c2o1)[C@@]1(C)CCCC(C)(C)C1=C(O)C3=O`, the Activity result in assay [1] and in assay [4] was “Dose-dependent effect” throughout. In addition, the inhibition result in assay [2] is “inactive”. In addition, the 50% inhibitory concentration (IC50) in assay [3] is 76 µM.
Take `C[C@H]1Cc2c(O)c3c(c(O)c2O1)[C@@]1(C)CC[C@H]2C[C@@]2(C)[C@@H]1CC3=O` [TEUVINCENONE D]: the Activity entry in assay [1] and in assay [4] was “Dose-dependent effect” each time. Moreover, the inhibition in assay [2] was found to be 50%. Besides, the IC50 in assay [3] was found to be 111 µM.
As for `CC1(C)CCC[C@@]2(C)C1=C(O)C(=O)c1c2c(O)c2oc(CO)cc2c1O`, the Activity entry in assay [1] and in assay [4] was “Dose-dependent effect” throughout. In addition, the inhibition in assay [2] worked out at 50%. For the same compound, the IC50 in assay [3] was determined as 120 µM.
With `CC1(C)CCC[C@@]2(C)C1=C(O)C(=O)c1c(O)c3c(c(O)c12)O[C@@H](CO)C3` [VILLOSIN C], the Activity result in assay [1] and in assay [4] was “Dose-dependent effect” in each case. In assay [2], the inhibition is 50%. Moreover, the concentration for half-maximal inhibition (IC50) in assay [3] was found to be 86 µM.
`C[C@H]1Cc2c(O)c3c(c(O)c2O1)[C@@]1(C)CCCC(C)(C)C1=C(O)C3=O` [TEUVINCENONE B]: the Activity entry in assay [1] and in assay [4] was “Dose-dependent effect” throughout. In addition, the inhibition in assay [2] was 50%. In assay [3], the IC50 was determined as 55 µM.
For the compound `Cc1cc2c(O)c3c(c(O)c2o1)[C@@]1(C)CCC(=O)C(C)(C)C1=C(O)C3=O`, the Activity entry in assay [1] and in assay [4] was “Dose-dependent effect” in each case. Besides, in assay [2], the inhibition came out at 50%. In addition, in assay [3], the half-inhibitory concentration (IC50) was 64 µM.
Turning to `C[C@H]1Cc2c(O)c3c(c(O)c2O1)[C@@]1(C)CCC(=O)C(C)(C)C1=C(O)C3=O` [TEUVINCENONE A], the Activity result in assay [1] and in assay [4] was “Dose-dependent effect” in each case. The same compound gave an inhibition in assay [2] of 50%. In addition, the 50% inhibitory concentration (IC50) in assay [3] was 63 µM.
Turning to `C[C@@H]1Oc2c(O)c3c(c(O)c2[C@H]1O)C(=O)C(O)=C1C(C)(C)CCC[C@@]13C`, the Activity result in assay [1] and in assay [4] was “Dose-dependent effect” each time. In assay [2], this compound had an inhibition of 50%. For the same compound, in assay [3], the half-maximal inhibitory concentration (IC50) was 71 µM.
Regarding `Cc1c(C)c2c(c(C)c1O)CCC(C)(C(=O)O)O2` (stereo not given) [TROLOX], in assay [3], the IC50 was found to be 24 µM.
Turning to `Cc1cc2c(O)c3c(c(O)c2o1)[C@@]1(C)CC[C@H]2C[C@@]2(C)[C@@H]1CC3=O`, the Activity result in assay [1] and in assay [4] was “Dose-dependent effect” throughout. The inhibition in assay [2] came out at 50%. Also, the IC50 in assay [3] was 130 µM.

Source of the values: ChEMBL document CHEMBL1287805, “abeo-abietanes from Teucrium polium roots as protective factors against oxidative stress” (Bioorg Med Chem, 2010).
